Assay results: ChEMBL document CHEMBL1130251, “Enzymatic properties of the unnatural beta-L-enantiomers of 2',3'-dideoxyadenosine and 2',3'-didehydro-2',3'-dideoxyadenosine” (J Med Chem, 1997)

Legend:
[1] = compound: Nc1ncnc2c1ncn2[C@H]1C=C[C@@H](CO)O1; experiment: (§1) Inhibitory activity against bovine liver adenosine Kinase; NS, […]=nonsubstrate, noninhibitor/inhibitor; settings: Bos taurus
How it was run: (§2)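 Adenosine kinase purified from bovine liver, 0.38–7.6 μg·mL⁻¹, at 37 °C. Medium: 100 mM Tris HCl pH 7.4, 100 mM KCl, 4.8 mg·mL⁻¹ BSA, 0.5 mM MgCl2, 1 mM ATP, test nucleoside. 5'-Phosphorylation monitored by C-18 HPLC (phosphate pH 6/acetonitrile gradient). Inhibition assessed against 50 μM adenosine.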

[2] = compound: Nc1ncnc2c1ncn2[C@H]1CC[C@@H](CO)O1; experiment: as §1; settings: Bos taurus; how it was run: as §2

B1: Adenosine kinase (Toxoplasma gondii), Q9TVW2 (protein)
chain: MAVDSSNSATGPMRVFAIGNPILDLVAEVPSSFLDEFFLKRGDATLATPEQMRIYSTLDQFNPTSLPGGSALNSVRVVQKLLRKPGSAGYMGAIGDDPRGQVLKELCDKEGLATRFMVAPGQSTGVCAVLINEKERTLCTHLGACGSFRLPEDWTTFASGALIFYATAYTLTATPKNALEVAGYAHGIPNAIFTLNLSAPFCVELYKDAMQSLLLHTNILFGNEEEFAHLAKVHNLVAAEKTALSTANKEHAVEVCTGALRLLTAGQNTGATKLVVMTRGHNPVIAAEQTADGTVVVHEVGVPVVAAEKIVDTNGAGDAFVGGFLYALSQGKTVKQCIMCGNACAQDVIQHVGFSLSFTSLPC
[1]
  Km: NS, NI/Ado
[2]
  Km: NS, NI/Ado
